{
  "source": "ChEMBL document CHEMBL1773032",
  "about": "“Pierreiones A-D, solid tumor selective pyranoisoflavones and other cytotoxic constituents from Antheroporum pierrei” (J Nat Prod, 2011)",
  "key": {"HCT-116": {"tested_on": "HCT-116", "assay": "Cytotoxicity against human HCT116 cells measured per disk after 5 days by hemocytometer counting", "type": "functional, cell-based", "in_short": "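HCT-116 cells seeded at 5 × 10^4 cells per T25 flask in RPMI-1640 with 15% FBS, 1% penicillin-streptomycin and 1% glutamine, 37 °C, 5% CO2. Drug added at several concentrations on day 3, then incubated 120 h (5 d). Cells trypsinized, washed and resuspended in HBSS, counted by hemocytometer. Counts normalized to untreated control to give IC50.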"}, "MC-38 [1]": {"tested_on": "MC-38", "assay": "Selective toxicity against mouse C38 cells assessed as differential zone units at 68 ug/mL by disk diffusion soft agar colony formation assay relative to mouse L1210 cells", "type": "functional", "in_short": "(§1)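 Murine Colon 38 and leukemia L1210 cells tested in the disk diffusion soft agar colony formation assay. Differential cytotoxicity expressed as the difference in inhibition zone size between the two lines, in zone units (200 zone units = 6 mm).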"}, "MC-38 [2]": {"tested_on": "MC-38", "assay": "Selective toxicity against mouse C38 cells assessed as differential zone units at 66 ug/mL by disk diffusion soft agar colony formation assay relative to mouse L1210 cells", "type": "functional", "in_short": "as §1"}, "MC-38 [3]": {"tested_on": "MC-38", "assay": "Selective toxicity against mouse C38 cells assessed as differential zone units at 0.26 ug/mL by disk diffusion soft agar colony formation assay relative to mouse L1210 cells", "type": "functional", "in_short": "as §1"}, "MC-38 [4]": {"tested_on": "MC-38", "assay": "Selective toxicity against mouse C38 cells assessed as differential zone units at 1.9 ug/mL by disk diffusion soft agar colony formation assay relative to mouse L1210 cells", "type": "functional", "in_short": "as §1"}, "MC-38 [5]": {"tested_on": "MC-38", "assay": "Selective toxicity against mouse C38 cells assessed as differential zone units at 0.24 ug/mL by disk diffusion soft agar colony formation assay relative to mouse L1210 cells", "type": "functional", "in_short": "(§2)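 Disk diffusion soft agar colony-formation assay with murine Colon 38 (colon adenocarcinoma) and L1210 (lymphocytic leukemia) cells. The zone of inhibited colony formation around each disk is measured in zone units, where 200 zone units = 6 mm. Selectivity is the solid tumor minus leukemia zone difference.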"}, "MC-38 [6]": {"tested_on": "MC-38", "assay": "Selective toxicity against mouse C38 cells assessed as differential zone units at 0.23 ug/mL by disk diffusion soft agar colony formation assay relative to mouse L1210 cells", "type": "functional", "in_short": "as §2"}},
  "data": [
    {"smiles": "COc1cc(-c2coc3cc4c(c(OC)c3c2=O)C=CC(C)(C)O4)ccc1OC[C@@H](O)C(C)(C)O", "note": "[PIERREIONE A]", "values": [
      {"measurement": "IC50", "setting": "HCT-116", "result": 7.5, "unit": "µg"},
      {"measurement": "Activity", "setting": "MC-38 [1]", "result": 300, "unit": "Zone units"}
    ]},
    {"smiles": "COc1cc(-c2coc3cc4c(cc3c2=O)C=CC(C)(C)O4)ccc1OC[C@@H](O)C(C)(C)O", "note": "[PIERREIONE B]", "values": [
      {"measurement": "IC50", "setting": "HCT-116", "result": 18, "unit": "µg"},
      {"measurement": "Activity", "setting": "MC-38 [2]", "result": 300, "unit": "Zone units"}
    ]},
    {"smiles": "COc1cc(-c2coc3cc4c(c(OC)c3c2=O)C=CC(C)(C)O4)ccc1OCC=C(C)C", "note": "[PIERREIONE C]", "values": [
      {"measurement": "IC50", "setting": "HCT-116", "result": "> 46", "unit": "µg"}
    ]},
    {"smiles": "C=C(C)[C@H]1Cc2c(ccc3c2O[C@@H]2COc4cc(OC)c(OC)cc4[C@]2(O)C3=O)O1", "note": "[ROTENOLONE]", "values": [
      {"measurement": "Activity", "setting": "MC-38 [3]", "result": 450, "unit": "Zone units"},
      {"measurement": "IC50", "setting": "HCT-116", "result": 0.055, "unit": "µg"}
    ]},
    {"smiles": "COc1cc(-c2coc3cc4c(cc3c2=O)C=CC(C)(C)O4)ccc1OCC=C(C)C", "note": "[PIERREIONE D]", "values": [
      {"measurement": "IC50", "setting": "HCT-116", "result": 30, "unit": "µg"},
      {"measurement": "Activity", "setting": "MC-38 [4]", "result": 600, "unit": "Zone units"}
    ]},
    {"smiles": "COc1cc2c(cc1OC)[C@]1(O)C(=O)c3ccc4c(c3O[C@@H]1CO2)C=CC(C)(C)O4", "note": "[TEPHROSIN]", "values": [
      {"measurement": "IC50", "setting": "HCT-116", "result": 0.04, "unit": "µg"},
      {"measurement": "Activity", "setting": "MC-38 [5]", "result": 550, "unit": "Zone units"}
    ]},
    {"smiles": "C=C(C)[C@H]1Cc2c(ccc3c2O[C@@H]2COc4cc(OC)c(OC)cc4[C@@H]2C3=O)O1", "note": "[ROTENONE]", "values": [
      {"measurement": "Activity", "setting": "MC-38 [6]", "result": 500, "unit": "Zone units"},
      {"measurement": "IC50", "setting": "HCT-116", "result": 0.045, "unit": "µg"}
    ]}
  ]
}
